# Screening results from PubChem BioAssay.
# An excerpt weighted towards active compounds, which were near 3.7% of everything screened.
# Mdm2 MdmX PPI: inhibitors of human Mdm2-MdmX association, primary screen, cell-based, luminescence, split luciferase, SaOS-2, uHTS; inhibition, % at 8 µM; 3% of 330,000 active; SaOS-2 split-luciferase Mdm2/MdmX complementation; AID 485346, 2010; Protein Mdm4 (Homo sapiens) + E3 ubiquitin-protein ligase Mdm2 (Homo sapiens), …;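 active = inhibition of at least 50% at 8 µM in the primary screen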
# Beta2AR agonist: beta2AR agonists driving receptor internalization, primary screen, cell-based, FAP fluorogen, flow cytometry | Beta-2 adrenergic receptor (Homo sapiens), P07550 | Am2.2-beta2AR cells | response, % (concentration not given with the values) | 0.43% of 340,000 active;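 active = response above a set limit, near 3 SD of response in nonfluorescent compounds, cut at about 42% in these data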
# Target sequence (P07550 whole entry, looked up): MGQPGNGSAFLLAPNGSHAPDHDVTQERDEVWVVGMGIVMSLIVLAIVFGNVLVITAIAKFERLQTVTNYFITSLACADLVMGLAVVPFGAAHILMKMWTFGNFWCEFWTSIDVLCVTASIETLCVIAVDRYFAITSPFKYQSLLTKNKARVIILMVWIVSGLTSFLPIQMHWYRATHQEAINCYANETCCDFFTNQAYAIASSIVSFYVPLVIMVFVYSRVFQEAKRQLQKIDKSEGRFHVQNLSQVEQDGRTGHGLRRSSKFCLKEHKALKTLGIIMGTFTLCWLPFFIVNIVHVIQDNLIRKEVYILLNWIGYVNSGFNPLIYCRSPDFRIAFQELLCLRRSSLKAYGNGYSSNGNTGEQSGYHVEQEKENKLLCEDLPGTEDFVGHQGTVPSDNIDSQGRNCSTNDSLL
# XBP1 UPR activ: activators of adaptive XBP1 UPR arm, primary screen, cell-based, CHO-XBP1 luciferase reporter, luminescence, uHTS; IRE1-XBP1 UPR activation; percent of tunicamycin response, DMSO as zero; activation, % at 20 µM; 0.33% of 330,000 active; AID 463104, 2010;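 active = versus positive control, 20 µM dose yields 30% or more activation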;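 note: 100% = tunicamycin at 10 µg/mL and 0% = DMSO only wells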
#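 Assay system: CHO-XBP1 luciferase reporter cells; Schedule: 6 h treatment, 37 °C; Detection: glow luminescence from Steady-Glo reagent; Benchmarks: high control tunicamycin 10 µg/mL final, low control DMSO vehicle only.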
# Mdm2 ligase inh: MDM2-luciferase reporter signal enhancers, primary screen, MDM2 E3 ligase inhibitor project, cell-based, luminescence, 1536-well; cell-based MDM2 ubiquitination luciferase reporter, 2 h; 0 = plate control, 100 = twice control, blank-subtracted; signal enhancement, % at 5 µM; 0.11% of 210,000 active;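 active = signal enhancement of 30% or more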;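 note: luminescence tracks abundance of the self-degrading MDM2-luciferase fusion protein; higher signal means inhibition of MDM2 E3 ligase activity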
#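 Material: Stable MDM2–luciferase fusion reporter cells | Amount: 2000 cells seeded into each well | Dosing: One concentration, 5 µM, with 0.2% DMSO | Incubation: 4 h cell settling then 2 h compound exposure, 37 °C | Measured by: Luciferase luminescence | Read-out basis: % enhancement relative to plate controls after blank subtraction | Benchmarks: Control and blank well means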
# Dynein transport: inhibitors of GR-EGFP nuclear translocation, primary screen, dynein cargo transport inhibitor project, imaging, high-content, 3617.4 mouse cells; z-score, hits read low; 0.47% of 220,000 active; test concentration mostly 20 µM; stimulated with dexamethasone, 1 µM; stronger effect = lower value; AID 1381, 2008;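 active = plate z-score of nuclear minus cytoplasmic receptor signal below a set negative limit, without overly bright fluorescence or cell loss, cut at about -3.5 in these data, passing the limit was not always enough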;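 note: z-score of nuclear minus cytoplasmic ring GR-EGFP intensity difference per well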
#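 medium = tetracycline-free induction medium containing charcoal-stripped FBS | probe or stimulus = dexamethasone, 1.0 µM final | timing = 48 h induction, then 1 h compound, then 30 min agonist, 37 °C | detection = automated 10x imaging of fixed Hoechst-stained cells | read-out basis = nuclear versus cytoplasmic GR-EGFP signal, averaged per well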
# CHOP UPR activ: activators of apoptotic CHOP UPR arm, primary screen, cell-based, CHO-CHOP luciferase reporter, luminescence, uHTS; 0.34% of 330,000 active; UPR activation; percent of tunicamycin response over DMSO baseline; AID 449763, 2010; activation, % at 10 µM;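 active = at 10 µM dose, activation of 40% or more, normalized to positive control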;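 note: 100% = tunicamycin at 10 µg/mL and 0% = DMSO alone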
#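 Dosing – one dose, 10 µM in 0.5% DMSO · System – CHO-CHOP cells, stable luciferase reporter of PERK-eIF2a-CHOP signalling · Input – 500 cells/well · Control set – tunicamycin 10 µg/mL final as positive, DMSO-only wells as negative · Timing – 6 h compound treatment, 37 °C · Measure – % activation vs tunicamycin · Technique – luminescence read with Steady-Glo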
# The depositor's hits bear a star; . = no result given.
SMILES,Mdm2 MdmX PPI,Beta2AR agonist,XBP1 UPR activ,Mdm2 ligase inh,Dynein transport,CHOP UPR activ
COc1ccc(OC)c(CNn2c(-c3ccccc3F)nc3ccccc3c2=O)c1,-14,-7,-2,43*,0.28,0
O=C1C=C(c2ccccc2)C(c2ccccc2)C1 (stereo unspecified),.,-6,.,.,.,.
COc1cccc(C(=S)N2CCOCC2)c1OS(=O)(=O)c1ccc(Cl)cc1,0,3,-5,.,.,1
CCOc1cc(/C=N/NC(=O)C2CC2)ccc1OC(C)C,24,-5,2,.,.,-1
O=C1CCCN1CCCN1CC(C(=O)N(CCO)Cc2ccccc2)CCC1=O (stereo unspecified),-1,-4,-3,.,.,-2
CCCOC(=O)c1cc(-c2ccc(/C=C3/C(=O)N(C)C(=O)C(C#N)=C3C)o2)ccc1Cl,-2,11,2,.,-3.7*,-1
CN(CC(=O)Nc1ccc(F)cc1)C(=O)CSc1nnc(Cc2ccccc2)o1,11,-1,1,.,.,-1
CCOC(=O)CC[C@H](NC(=O)Cn1cnc(C(=O)Nc2ccc(C)c(C)c2)n1)C(=O)OCC,22,4,5,.,.,2
CC(C)c1ccc(NC(=O)CCN2C(=O)[C@@H]3Cc4ccccc4CN3C2=O)cc1,12,-11,-2,.,.,-1
C#CCOCCOCCOCCNc1nc(N2CCN(C(=O)CCCCCCCCCCNC(=O)[C@@H](CCSC)n3cc(CCO)nn3)CC2)nc(N2CCN(C(=O)CCCCCCCCCCNC(=O)[C@H]([C@@H](C)CC)n3cc(CCCCN=C(N)N)nn3)CC2)n1,5,78*,0,.,.,2
C/C(CC(=O)Nc1ccc2c(c1)OCCO2)=N\NC(=O)c1ccccc1F,2,45*,-1,.,.,0
COc1cc(/C=C(\C#N)c2nc3ccccc3s2)ccc1OCC(=O)Nc1ccccc1,.,76*,.,6,-0.12,.
Cc1ccc2nc3cc([N+](=O)[O-])cc([N+](=O)[O-])c3cc2c1,.,59*,.,9,-6.3*,.
C#CCOCCOCCOCCNc1nc(N2CCN(C(=O)CCCCCCCCCCNC(=O)[C@H]([C@@H](C)CC)n3cc(CCCCN=C(N)N)nn3)CC2)nc(N2CCN(C(=O)CCCCCCCCCCNC(=O)[C@H](CCCCN)n3cc(C[C@@H](C)CC)nn3)CC2)n1,49,.,39*,.,.,17
O=C(O)CNS(=O)(=O)c1ccc(C2CCCCC2)cc1,-15,1,-2,0,0.16,1
N#Cc1ccsc1NC(=O)COC(=O)C1=NNC(=O)CC1,-24,9,0,.,.,1
Cc1cc(/C=N\NC(=O)CC(=O)NC2CCCCC2)c(C)n1-c1ccc(Cl)c(Cl)c1,27,56*,0,3,0.2,-2
COc1ccc(NC(=O)C2CCCN(S(=O)(=O)c3ccc(Cl)cc3)C2)cc1OC (stereo unspecified),0,-4,-5,.,.,-1
CC(C)c1ccc(S(=O)(=O)/N=C2\C=C(NS(=O)(=O)c3ccccc3)C(=O)c3ccccc32)cc1,.,3,.,.,.,.
O=C(N/N=C/c1coc2ccc(Cl)cc2c1=O)c1cc(O)cc(O)c1,46,3,-6,.,.,0
CC1(C)Cc2c(c(N3CCOCC3)nc3sc4c(N5CCOCC5)nnnc4c23)CS1,16,.,58*,-3,0.59,5
O=C1Nc2ccccc2/C1=N/N=C/c1ccc(-c2ccc([N+](=O)[O-])cc2)o1,.,43*,.,-10,-0.81,.
CN(CC(=O)Nc1ncn[nH]1)S(=O)(=O)c1cc(Cl)ccc1Cl,40,-6,-3,.,.,0
CC(=O)Nc1ccc2c(c1)Cc1cc(N3C(=O)C=CC3=O)ccc1-2,.,44*,.,.,.,.
COc1ccc(C(=O)/C=C/C(=O)N(CC(=O)NC2CCCCC2)Cc2cccs2)c(O)c1,30,115*,-9,-15,-3.4,-9
SMILES,Mdm2 MdmX PPI,Beta2AR agonist,XBP1 UPR activ,Mdm2 ligase inh,Dynein transport,CHOP UPR activ
COc1ccc(CN2CCN(c3ccc(F)cc3)CC2)c(OC)c1OC,10,-10,-1,3,-0.52,-1
COc1cc(Cl)c(C)cc1NC(=O)CC1SC(N2CCOCC2)=NC1=O (stereo unspecified),-8,1,-1,.,.,-2
CCN1C/C(=C\c2cccc([N+](=O)[O-])c2)C(=O)/C(=C/c2cccc([N+](=O)[O-])c2)C1,.,85*,.,39*,-3.7*,.
COc1cc(CN2CCN(CC#Cc3ccccc3)CC2CCO)cc(OC)c1 (stereo unspecified),10,2,-2,.,.,-1
COc1ccc(/C=N/NC(=O)c2cc(=O)[nH]c3ccccc23)cc1OC,-22,2,-1,-8,-1.9,2
CC(C)=C1SC(N2CCN(c3cccc(C(F)(F)F)c3)CC2)=NC1=O,12,-1,3,30*,0.52,-3
CC1(C)C(=O)C=CC(=O)C(C)(C)C(=O)C=CC(=O)C(C)(C)C2=CC=C(O2)C(C)(C)C(=O)C=CC1=O,.,62*,.,.,.,.
COc1cccc(C(=O)N2CCN(C(=O)COc3ccc4ccccc4c3)CC2)c1,10,5,-2,.,.,3
C=CCOC(=O)c1cc(-c2ccc(/C=C3\C(=O)NC(=O)C(C#N)=C3C)o2)ccc1Cl,.,0,.,-4,-4.4*,.
COc1ccc(CN(C(=O)CCC(=O)Nc2cc(C)on2)C(C(=O)NC(C)(C)C)c2cccc(OC)c2OC)cc1 (stereo unspecified),2,12,-1,.,.,-4
Cc1ccc(C)c(S(=O)(=O)ON2C(=O)c3ccccc3C2=O)c1,7,-1,2,3,-3.6*,-1
Cc1oc2c(c1C(=O)N1CCC(C)CC1)C(=O)c1ccccc1C2=O,39,.,-4,.,-0.25,2
COC(=O)c1ccc(COc2ccccc2/C=C/C(=O)c2ccc(OCC(=O)O)cc2)cc1,4,47*,0,.,.,3
CCn1cc(C(=O)NCc2ccccc2OC)c(=O)c2cc(S(=O)(=O)N(C)C)ccc21,19,-2,-3,37*,0.6,0
CCCCn1c(NC(=O)c2ccc(F)cc2)c(C#N)c2nc3ccccc3nc21,22,.,96*,.,.,2
Cc1cc(=O)cc(C)n1-c1ccccc1N,11,45*,-1,.,.,-3
O=C(Cn1c(C(F)(F)F)nc2ccccc21)Oc1cccc(C(F)(F)F)c1,-8,7,1,-14,-4.2*,-2
S=C(Sc1ccc(Cl)cc1)Sc1ccc(Cl)cc1,23,.,-9,30,-5.1*,-9
O=C(CCl)N=c1sccn1Cc1cccc2ccccc12,.,50*,.,-19,0.17,.
